According to publication PMC3346932 (Molecular Imaging and Biology, 2011):
Like-named read-outs stand apart in the source and are kept apart here. Where a SMILES comes first, the peptide text is derived from it. Bridges are numbered along the chain shown (N, C = ends). Where no end group is shown, it is not given here. The star is where a group is joined. IRDye800CW = CC1(C)C(/C=C/C2=C(Oc3ccc(S(=O)(=O)O)cc3)C(=C/C=C3/N(CCCCS(=O)(=O)O)c4ccc(S(=O)(=O)O)cc4C3(C)C)/CCC2)=[N+](CCCCCC(=O)*)c2ccc(S(=O)(=O)[O-])cc21

What was measured:
[1] = tested on: inguinal lymph node of C57BL/6 mice; test: lymphatic clearance from inguinal lymph node, NIR fluorescence imaging; assay type: in vivo, mouse; conditions: for percent of maximal fluorescence intensity retained over the study period: intradermal, 0–50 min, normalized to maximum
How it was run: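 C57BL/6 mice were induced with 2–3% isoflurane and kept under <1% for 50 min at 37°. […] A region near the inguinal node was imaged at 200 ms/frame at 0.5, 2.5, 15, 30 and 50 min. Signal was normalized to each agent's maximum node intensity; Student's t test, α = 0.05.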

[2] = reference standard; ref [53]; cited from earlier work
[3] = tested on: lymphatic vasculature of C57BL/6 mice; test: in vivo NIR fluorescence lymphatic imaging; set-up: species or system mouse; conditions: intradermal 20 μL of 500 μM ICG or 100 μM cABD-IRDye800
How it was run: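 Shaved female C57BL/6 mice, 6–7 weeks old, under 2–3% isoflurane on a 37° heating pad (~30 min per animal). Intradermal injection at the tail base, with the injection site taped over. Illumination by a 785 nm laser diode (80 mW) expanded to an ~8 cm area. EMCCD capture through an 830 nm bandpass filter at 200 ms per frame. Mice monitored during and after imaging.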

[4] = ref [27], cited from earlier work
[5] = HPLC degradation study of ICG in saline; assay type: physicochemical; conditions: 100 μg/mL ICG in saline, by 25 h
[6] = water-octanol partition coefficient; assay type: physicochemical
[7] = fluorescence optical properties; assay type: physicochemical; conditions: 785/830 nm
mouse serum albumin = mouse serum albumin (mouse, UniProt P07724 25-608); test: SPR

In the case of `CC1(C)C(/C=C/C2=C(Oc3ccc(S(=O)(=O)O)cc3)C(=C/C=C3/N(CCCCS(=O)(=O)O)c4ccc(S(=O)(=O)[O-])cc4C3(C)C)/CCC2)=[N+](CCCCCC(=O)O)c2ccc(S(=O)(=O)O)cc21` [IRDye800], the “percent of maximum fluorescence remaining at 50 min” value ([1]; intradermal 20 μL of 100 μM, 50 min) is reported as “less than 30%”.

In the case of `CC1(C)C(/C=C/C=C/C=C/C=C2\N(CCCCS(=O)(=O)O)c3ccc4ccccc4c3C2(C)C)=[N+](CCCCS(=O)(=O)[O-])c2ccc3ccccc3c21` [ICG, indocyanine green], the known lifetime [2] is listed as 0.56 ns, the “adverse events during and after imaging” value [3] is listed as “none” and the “percent of maximal fluorescence intensity retained over the study period” value [1] is listed as “at least 80%”. For the same molecule, the half life ([4]; ambient temperature under normal light) was 14 h, the half life ([4]; aqueous solution, darkness, low temperature (8°C)) was “approximately 20 h” and the half life ([4]; aqueous solution, exposure to light at 786 nm) was 2.3 h. The ICG peak remaining [5] was 30% and the degradation peak [5] was 70%.

For `CC[C@H](C)[C@H](NC(=O)[C@H](CC(C)C)NC(=O)[C@H](CCCNC(=N)N)NC(C)=O)C(=O)N[C@@H](CCC(=O)O)C(=O)N[C@@H](CC(=O)O)C(=O)N[C@H](C(=O)N[C@H]1CSSC[C@@H](C(=O)N[C@@H](CC(C)C)C(=O)N[C@@H](Cc2c[nH]c3ccccc23)C(=O)N[C@@H](CCC(=O)O)C(=O)N[C@@H](CC(=O)O)C(=O)N[C@@H](CC(=O)O)C(=O)N[C@@H](CCCCNC(=O)CCCCCN2C(=CC=C3CCCC(C=CC4=[N+](CCCCS(=O)(=O)O)c5ccc(S(=O)(=O)[O-])cc5C4(C)C)=C3Oc3ccc(S(=O)(=O)O)cc3)C(C)(C)c3cc(S(=O)(=O)O)ccc32)C(N)=O)NC(=O)CNC(=O)[C@H](Cc2c[nH]c3ccccc23)NC(=O)[C@H](CCCNC(=N)N)NC(=O)[C@@H]2CCCN2C(=O)[C@H](CC(C)C)NC1=O)[C@@H](C)CC` [cABD-IRDye800] (Ac-RLIEDICLPRWGCLWEDDK(IRDye800CW)-NH2; disulfide 7-13; N-terminus and C-terminus assumed), the “adverse events during and after imaging” value [3] was “none”, the “percent of maximal fluorescence intensity retained over the study period” value [1] was “at least 80%” and the logP [6] was -0.53. For the same molecule, the “lifetime relative to ICG” value [7] was 1.6 times.

With RLIEDICLPRWGCLWEDDK (disulfide 7-13; also: Dylight680 conjugated, site not given here) [cABD conjugated to Dylight680] the Kd (mouse serum albumin) was 32 nM.
